Laboratory results reported in ChEMBL document CHEMBL1139359, “Novel chemotactic For-Met-Leu-Phe-OMe (fMLF-OMe) analogues based on met residue replacement by 4-amino-proline scaffold: synthesis and bioactivity” (2009).
The source made the active and inactive calls. The rule behind the calls is not given here.

What was measured:
Neutrophil [1] = assay: Induction of lysozyme release in human neutrophil at 1 uM; assay type: functional
In short: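 Cells at 3×10^6/well, in triplicate wells, preincubated with 5 µg/mL cytochalasin B at 37 °C for 15 min, then peptide (final 10^–10–5·10^–5 M) for 15 min. Plates spun 400g for 5 min. Supernatant lysozyme measured nephelometrically as rate of Micrococcus lysodeikticus cell-wall lysis at 465 nm. Expressed as net % of total content released by 0.1% Triton X-100. Mean of five experiments in duplicate.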

Neutrophil [2] = assay: Induction of superoxide anion radicals production in human neutrophil at 10 uM; assay type: functional
In short: (§1)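 Donor neutrophils (dextran/Ficoll/hypotonic lysis, KRPG pH 7.4) pretreated with 5 µg/mL cytochalasin B for 5 min. Peptide then added at 10^–10–5·10^–5 M at 37 °C in microplate reader. Cytochrome c reduction read as absorbance difference 550 vs 468 nm (absorptivity 18.5 mmol^–1 cm^–1). Expressed as net nmol O2− per 10^6 cells per 5 min, mean of six experiments in duplicate.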

Neutrophil [3] = assay: Induction of chemotactic activity in human neutrophil assessed as chemotactic index at 1 nM; assay type: functional
In short: (§2)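 Neutrophils from healthy donors were purified by dextran sedimentation, Ficoll-Paque centrifugation and hypotonic red-cell lysis, then held in KRPG pH 7.4. Peptide placed in lower well of a 48-well microchemotaxis chamber, diluted in KRPG with 1 mg/mL BSA, tested at 10^–13 to 10^–5 M. Migration into filter scored by leading-front method. C.I. = (test − buffer migration)/buffer migration. Mean of six experiments run in duplicate.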

Neutrophil [4] = assay: Inhibition of fMLF-OMe-induced chemotactic index in human neutrophil at 100 uM; assay type: functional; design: Activity: scale not given: the % may be the effect or the level left; details: for inhibition at 100 µM: Homo sapiens, Neutrophil
In short: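 Human neutrophils, chemotaxis toward 10 nM fMLF-OMe in microchemotaxis chamber, measured with increasing concentrations of test peptide. Inhibition scored on chemotactic index (test − buffer migration over buffer migration), with migration assessed by leading-front method.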

Neutrophil [5] = assay: Inhibition of fMLF-OMe-induced lysozyme release in human neutrophil assessed as lysis of Micrococcus lysodeikticus cell wall by nephelometry; assay type: functional, cell-based
Neutrophil [6] = assay: Induction of chemotactic activity in human neutrophil at 0.1 nM; assay type: functional; in short: as §2
Neutrophil [7] = assay: Inhibition of fMLF-OMe-induced superoxide anion radicals production in human neutrophil; assay type: functional, cell-based
Neutrophil [8] = assay: Induction of superoxide anion radicals production in human neutrophil at 1 uM; assay type: functional; in short: as §1

SMILES | Activity (Neutrophil [1]) [%] | Activity (Neutrophil [2]) [nmol] | Activity (Neutrophil [3]) | inhibition at 100 µM (Neutrophil [4]) [%] | Activity (Neutrophil [5]) | Activity (Neutrophil [6]) | Activity (Neutrophil [2]; in the assay text read “1 uM” for “10 uM”) [nmol] | Activity (Neutrophil [7]) | Activity (Neutrophil [8]) [nmol] | Activity (Neutrophil [4]) [%]
COC(=O)[C@H](Cc1ccccc1)NC(=O)[C@H](CC(C)C)NC(=O)[C@@H]1C[C@H](NC(=O)OC(C)(C)C)CN1C(=O)OC(C)(C)C | 12 | 14.6 | 0.4 | 60 | inactive | – | – | – | – | –
COC(=O)[C@H](Cc1ccccc1)NC(=O)[C@H](CC(C)C)NC(=O)[C@@H]1C[C@H](NC=O)CN1C=O | 24 | – | – | – | inactive | 0.7 | 4 | – | – | –
COC(=O)[C@H](Cc1ccccc1)NC(=O)[C@H](CC(C)C)NC(=O)[C@@H]1C[C@H](NC=O)CN1C(=O)OC(C)(C)C | 12 | 2 | 0.34 | – | – | – | – | inactive | – | –
COC(=O)[C@H](Cc1ccccc1)NC(=O)[C@H](CC(C)C)NC(=O)[C@@H]1C[C@@H](NC=O)CN1C=O | 15 | – | – | – | inactive | 0.75 | – | – | 5 | –
COC(=O)[C@H](Cc1ccccc1)NC(=O)[C@H](CC(C)C)NC(=O)[C@@H]1C[C@@H](NC=O)CN1C(=O)OC(C)(C)C | 13 | 1 | 0.4 | – | – | – | – | inactive | – | 73
COC(=O)[C@H](Cc1ccccc1)NC(=O)[C@H](CC(C)C)NC(=O)[C@H](CCSC)NC=O | 60 | – | 1.1 | – | – | – | – | – | 52 | –
COC(=O)[C@H](Cc1ccccc1)NC(=O)[C@H](CC(C)C)NC(=O)[C@@H]1C[C@@H](NC(=O)OC(C)(C)C)CN1C(=O)OC(C)(C)C | 18 | 2 | – | 60 | inactive | 0.45 | – | – | – | –
